# Laboratory results from ChEMBL document CHEMBL1949625, “Hydroxyl may not be indispensable for raltegravir: Design, synthesis and SAR Studies of raltegravir derivatives as HIV-1 inhibitors” (Eur J Med Chem, 2012).
# Tests used:
# [1] = Cytotoxicity against human TZM-bl cells after 48 hrs by MTT assay; format: cell-based
# How it was run: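 TZM-bl cells plated and incubated 18 h at 37 °C, then exposed to compounds for 48 h. MTT (5 mg/mL, 20 uL) added for 3 h at 37 °C; plates shaken 10 min at room temperature. OD550 read with 690 nm reference.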
# [2] = system: Human immunodeficiency virus 1; assay: Antiviral activity against HIV1 harboring VSV glycoprotein-G co-transfected with luciferase gene infected in human TZM-bl cells assessed as inhibition of viral replication at 10 uM after 48 hrs by microplate luminometer based luciferase assay; format: functional; conditions: for inhibition at 10 µM: Human immunodeficiency virus 1, TZM-bl, 48 h
# How it was run: (§1)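 TZM-bl cells seeded at 10^4 cells/well; next day compounds (from DMSO stocks) added, then pseudotyped virus; final DMSO 2% in all wells. Incubated 48 h at 37 °C, humidified CO2. Steady-glow substrate added directly, lysis 20 min in dark, luciferase luminescence read. AZT and MK-0518 as assay controls. Primary screen run at 10 μM.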
# [3] = system: Human immunodeficiency virus 1; assay: Antiviral activity against HIV1 harboring VSV glycoprotein-G co-transfected with luciferase gene infected in human TZM-bl cells assessed as inhibition of viral replication after 48 hrs by microplate luminometer based luciferase assay; format: functional, organism-based; conditions: Human immunodeficiency virus 1, TZM-bl; how it was run: as §1
SMILES,Activity [1],inhibition at 10 µM [2] [%],IC50 [3] [nM],inhibition (INH) [2] [%]
CCN(CC)C(=O)C(=O)NC(C)(C)c1nc(C(=O)NCc2ccc(F)cc2)c(OC(C)=O)c(=O)n1C,Non-toxic,94.2,0.062,–
CCN(CC)C(=O)C(=O)NC(C)(C)c1nc(C(=O)NCc2ccc(F)cc2)c(OS(=O)(=O)c2c(C)cc(C)cc2C)c(=O)n1C,Non-toxic,77.7,0.3,–
Cc1cn([C@H]2C[C@H](N=[N+]=[N-])[C@@H](CO)O2)c(=O)[nH]c1=O [ZIDOVUDINE],–,100,–,–
CC(=O)Oc1c(C(=O)NCc2ccc(F)cc2)nc(C(C)(C)NC(=O)c2nnc(C)o2)n(C)c1=O,Non-toxic,95.1,1,–
CCN(CC)C(=O)C(=O)NC(C)(C)c1nc(C(=O)NCc2ccc(F)cc2)c(OC(=O)c2ccccc2)c(=O)n1C,Non-toxic,92.8,8e-05,–
Cc1nnc(C(=O)NC(C)(C)c2nc(C(=O)NCc3ccc(F)cc3)c(O)c(=O)n2C)o1 [RALTEGRAVIR POTASSIUM],–,95.1,8,–
CCN(CC)C(=O)C(=O)NC(C)(C)c1nc(OC)c(OC(=O)c2ccccc2)c(C(=O)OC)n1,Non-toxic,19.8,–,–
CCN(CC)C(=O)C(=O)NC(C)(C)c1nc(C(=O)NCc2ccc(F)cc2)c(O)c(=O)n1C,Non-toxic,95.5,0.5,–
Cc1cc(C)c(S(=O)(=O)Oc2c(C(=O)NCc3ccc(F)cc3)nc(C(C)(C)NC(=O)c3nnc(C)o3)n(C)c2=O)c(C)c1,Non-toxic,94.9,0.04,–
CCN(CC)C(=O)C(=O)NC(C)(C)c1nc(OC)c(OC(=O)c2ccccc2)c(C(=O)NCc2ccc(F)cc2)n1,Non-toxic,52.1,–,–
COc1nc(C(C)(C)NC(=O)c2nnc(C)o2)nc(C(=O)NCc2ccc(F)cc2)c1O,Non-toxic,–,–,94.1
CCN(CC)C(=O)C(=O)NC(C)(C)c1nc(OC)c(OS(=O)(=O)c2c(C)cc(C)cc2C)c(C(=O)NCc2ccc(F)cc2)n1,Non-toxic,6,–,–
Cc1nnc(C(=O)NC(C)(C)c2nc(NCc3ccc(F)cc3)c(O)c(C(=O)NCc3ccc(F)cc3)n2)o1,Non-toxic,47.5,–,–
CCN(CC)C(=O)C(=O)NC(C)(C)c1nc(C(=O)NCc2ccc(F)cc2)c(OS(C)(=O)=O)c(=O)n1C,Non-toxic,93.7,0.64,–
CCN(CC)C(=O)C(=O)NC(C)(C)c1nc(OC)c(OC(C)=O)c(C(=O)NCc2ccc(F)cc2)n1,Non-toxic,59.3,–,–
COc1nc(C(C)(C)NC(=O)c2nnc(C)o2)nc(C(=O)NCc2ccc(F)cc2)c1OS(C)(=O)=O,Non-toxic,88.3,32.8,–
CCN(CC)C(=O)C(=O)NC(C)(C)c1nc(OC)c(O)c(C(=O)NCc2ccc(F)cc2)n1,Non-toxic,44.9,–,–
CCN(CC)C(=O)C(=O)NC(C)(C)c1nc(OC)c(OS(C)(=O)=O)c(C(=O)NCc2ccc(F)cc2)n1,Non-toxic,28.6,–,–
Cc1nnc(C(=O)NC(C)(C)c2nc(C(=O)NCc3ccc(F)cc3)c(OC(=O)c3ccccc3)c(=O)n2C)o1,Non-toxic,100,4e-05,–
CCN(CC)C(=O)C(=O)NC(C)(C)c1nc(C(=O)OC)c(OC(=O)c2ccccc2)c(=O)n1C,Non-toxic,-2.7,–,–
COc1nc(C(C)(C)NC(=O)c2nnc(C)o2)nc(C(=O)NCc2ccc(F)cc2)c1OC(C)=O,Non-toxic,94.2,7.3,–
Cc1nnc(C(=O)NC(C)(C)c2nc(C(=O)NCc3ccc(F)cc3)c(OS(C)(=O)=O)c(=O)n2C)o1,Non-toxic,92.7,2.4,–
COc1nc(C(C)(C)NC(=O)c2nnc(C)o2)nc(C(=O)NCc2ccc(F)cc2)c1OS(=O)(=O)c1c(C)cc(C)cc1C,Non-toxic,79.7,1200,–
COc1nc(C(C)(C)NC(=O)c2nnc(C)o2)nc(C(=O)NCc2ccc(F)cc2)c1OC(=O)c1ccccc1,Non-toxic,93.4,14.7,–
COc1nc(C(C)(C)NC(=O)c2nnc(C)o2)nc(C(=O)NCc2ccc(F)cc2)c1[O-].[K+],Non-toxic,92.9,200,–
